Test results: ChEMBL document CHEMBL1159309, “A prolyl endopeptidase-inhibiting benzofuran dimer from Polyozellus multiflex” (J Nat Prod, 2002)

Columns and labels:
Set-up in all cases: scale not given: the % may be the effect or the level left
[1] = Inhibition of trypsin at 97.6 uM relative to control
In short: (§1)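 Enzyme assays run per supplier catalogue protocols, substrates as printed: […], elastase N-succinyl-Ala-Ala-Ala-pNA. Test sample given in MeOH; control received 10 µL MeOH in its place. Activity relative to solvent-treated control, mean of five data points with standard error of the mean.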

[2] = Inhibition of trypsin at 2.4 uM relative to control; in short: as §1
[3] = Inhibition of elastase at 97.6 uM relative to control; in short: as §1
[4] = Inhibition of trypsin at 12.2 uM relative to control; in short: as §1
[5] = Inhibition of chymotrypsin at 97.6 uM relative to control; in short: as §1
[6] = Inhibition of elastase at 12.2 uM relative to control; in short: as §1
[7] = Inhibition of chymotrypsin at 12.2 uM relative to control; in short: as §1
[8] = Inhibition of chymotrypsin at 2.4 uM relative to control; in short: as §1
[9] = Inhibition of elastase at 2.4 uM relative to control; in short: as §1

Activity [1]: 5.9%
Activity [2]: 3.1%
Activity [3]: 29%
Activity [4]: 5.6%
Activity [5]: 4%
Activity [6]: 27.6%
Activity [7]: 6.6%
Activity [8]: 3.7%
Activity [9]: 22%
Structure (SMILES): COC(=O)c1oc2cc(O)c(O)cc2c1-c1c(C(=O)OC)oc2cc(O)c(O)cc12
